Double positive events and response (vesicle binding) data for 21 molecules are collected here from PubChem BioAssay AID2052 (NMMLSC, 2009).

Out of some 330,000 compounds screened, about 220 (0.067%) were called active.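 The calls were made as follows: active = response, share of CD8 T cells binding vesicles, and their 90th percentile fluorescence all below set limits (cut at about 80% in these data, passing the limit was not always enough); inactive = the rest, inconclusive results apart.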 Shown is part of a subset that was picked to be rich in actives.

This assay can be described thus: modulators of CD8 T cell-vesicle binding, primary screen, mouse 2C CD8+ T cells, flow cytometry (AID 2052).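 As to Double positive events: binding gate set so that unloaded-vesicle control wells show 10% double positive cells.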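 As to response (vesicle binding): values below 100% mean blocked vesicle binding to the CD8+ T cells.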 The settings on record: 2C CD8+ T cell-vesicle binding, at 7 µM, stronger effect = lower value; double positive events: measured here: CD8+ vesicle-bound cell fraction. Summed up:
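material = purified 2C TCR transgenic mouse naive CD8+ T cells | controls = Unloaded micro-vesicles (low), QL9 vesicles with 0.7% DMSO (high) | detection = cytometric PE anti-B7-1 and Alexa647 anti-CD8 signals after 1% paraformaldehyde fixation | incubation = binding step 1.5 h, 37 °C, antibody labelling 20 min, ice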
As for `COc1ccc(C(=O)COC(=O)c2nn(C)c(=O)c3ccccc23)c(OC)c1`, the double positive events is 13.7% and the response (vesicle binding) was 187% (inactive).

Regarding `O=C(Nc1ccc(N2CCOCC2)cc1)c1ccc(-c2ccccc2[N+](=O)[O-])o1`, the double positive events was 30.7% and the response (vesicle binding) is 205% (inactive).

Consider `COc1ccc(C2c3[nH]c4ccccc4c3C[C@H]3C(=O)N(CC(C)C)CC(=O)N23)c(OC)c1` (some centres not stated), for which the double positive events was determined as 23.9% and the response (vesicle binding) is 1350% (inactive).

Regarding `O=C(c1ccco1)N1CCN(C(=O)C2c3ccccc3Oc3ccccc32)CC1`, the double positive events turned out to be 0% and the response (vesicle binding) was 0% (active).

Turning to `CCCC(CCC(=O)OC)(C(=O)OCC)c1csc(N)n1` (configuration not stated), the double positive events was determined as 19.7% and the response (vesicle binding) was 485% (inactive).

Regarding `Cc1ccc(Cl)c(OCC(=O)N(C)CC(=O)Nc2ccc(N3CCOCC3)cc2)c1`, the double positive events was found to be 61.8% and the response (vesicle binding) was 424% (inactive).

Regarding `Cc1c(OC(C)C(=O)NCC2CCC(C(=O)O)CC2)ccc2c1oc(=O)c1ccccc12` (configuration not stated), the double positive events is 55.9% and the response (vesicle binding) is 184% (inactive).

`COC(=O)NNC(=O)C1CCC(C)CC1` (configuration not stated): the double positive events turned out to be 13.1% and the response (vesicle binding) was 199% (inactive).

On to `CCc1ccccc1NC(=O)[C@@H]1CCC(=O)N1C1OC(=O)c2c1ccc(OC)c2OC` (some centres not stated), for which the double positive events came out at 15.9% and the response (vesicle binding) was 194% (inactive).

Turning to `CCc1nc2ccccc2c(C(=O)OC2CCCCC2=O)c1C` (configuration not stated), the double positive events worked out at 48.4% and the response (vesicle binding) was 288% (inactive).

With `Cc1ccc(-c2nnc(C)c(N3CC(C)OC(C)C3)n2)cc1` (configuration not stated), the double positive events stood at 50.8% and the response (vesicle binding) was 123% (inactive).

For the molecule `Cc1ccccc1CN(c1ccc(C(=O)NCC2CCCO2)cc1)S(C)(=O)=O` (configuration not stated), the double positive events stood at 4.3% and the response (vesicle binding) is 168% (inactive).

Take `COc1cc(OC)c(-n2cc(-c3ccc(Cl)cc3)[nH]c2=O)cc1Cl`: the double positive events came to 39.5% and the response (vesicle binding) was 546% (inactive).

Consider `CN(C)C(CNC(=O)c1ccc(OCc2cn3ccccc3n2)cc1)c1ccco1` (configuration not stated), for which the double positive events stood at 23.9% and the response (vesicle binding) was 416% (inactive).

As for `CNC(=O)c1nnn(-c2ccccc2)c1C(=O)NC`, the double positive events stood at 57.6% and the response (vesicle binding) was 329% (inactive).

On to `COc1cc(NC(=S)NNC(=O)CC(C)C)c(OC)cc1Cl`, for which the double positive events stood at 66.1% and the response (vesicle binding) is 458% (inactive).

In the case of `OCC(CO)(CO)NCc1ccc(-c2ccccc2)cc1`, the double positive events is 35.7% and the response (vesicle binding) was 0% (inactive).

For the molecule `CCOc1ccc(S(=O)(=O)NCc2ccc3c(c2)OCO3)cc1C`, the double positive events was found to be 23.9% and the response (vesicle binding) is 381% (inactive).

Regarding `CN1C(=O)/C(=C/C=C2\SCCN2C)OC1=S`, the double positive events worked out at 25.3% and the response (vesicle binding) was 177% (inactive).

Take `Cc1nn(CCOc2ccc(Br)cc2)c(C)c1[N+](=O)[O-]`: the double positive events turned out to be 61.8% and the response (vesicle binding) was 447% (inactive).

`CCOC(=O)C1CCN(C(=O)C2(NC(=O)Nc3cccc(F)c3)CCCCC2)CC1`: the double positive events was 36.4% and the response (vesicle binding) is 360% (inactive).
